# Reference: article PMC7590959 (Journal of medicinal chemistry, 2020)
# Assays:
# OXA-24 = OXA-24 (Acinetobacter baumannii, UniProt Q8RLA6); assay: β-Lactamase hydrolysis, OXA-24; format: biochemical; conditions: OXA-24, 200 nM enzyme, 100 μM 1
# KPC-2 = KPC-2 (Klebsiella pneumoniae, UniProt Q9F663); assay: β-Lactamase hydrolysis, KPC-2; format: biochemical; conditions: KPC-2, 200 nM enzyme, 100 μM 1
# eight CYP enzymes = assay: CYP inhibition; format: in vitro ADME; conditions: 30 μM
# PDC-3 = PDC-3 (Pseudomonas aeruginosa, UniProt P24735, T105A); assay: β-Lactamase hydrolysis, PDC-3; format: biochemical, P. aeruginosa
# OXA-23 = OXA-23 (Acinetobacter baumannii, UniProt Q9L4P2); assay: β-Lactamase hydrolysis, OXA-23; format: biochemical; conditions: OXA-23, 200 nM enzyme, 100 μM 1
# [1] = tested on: primary human hepatocytes; assay: Toxicity against primary human hepatocytes; format: cell-based; conditions: maximum concentration 100 μM, 72 h incubation
# Caco-2 = Caco-2 permeability; format: in vitro ADME
# [2] = Plasma PK after IV administration in mice; format: in vivo; conditions: CD-1, mouse, 50 mg/kg
# In short: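 CD-1 mice in groups of 24 received 50 mg/kg IV with parallel sampling. Blood was taken by cardiac puncture under isoflurane into lithium heparin or K2EDTA tubes and kept on ice. Tubes were spun at 2500 × g for 15 min at 4 °C within 1 h, and plasma was stored at −70 °C. Samples were acetonitrile-precipitated and run by HPLC-MS/MS against a spiked-plasma calibration curve with internal standard. Parameters were derived by noncompartmental analysis.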
# PER-2 = assay: β-Lactamase hydrolysis, PER-2; format: biochemical; conditions: PER-2, 200 nM enzyme, 100 μM 1
# hERG = hERG (Homo sapiens, UniProt Q12809); assay: hERG binding; conditions: 30 μM
# [3] = tested on: seven other tested ion channels; assay: Other ion channels; format: binding; conditions: 30 μM
# Gram-negative isolates = assay: Abbreviated MIC panel of Gram-negative isolates; format: cell-based
# In short: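 Broth microdilution MIC using iron-depleted cation-adjusted Mueller–Hinton broth, except where noted otherwise. The inoculum was lowered to 6 × 10^4 CFU/mL.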
# [4] = tested on: P. aeruginosa (197 clinical isolates); conditions: comparator MICs from the original studies; cited from earlier work
# [5] = tested on: K. pneumoniae (100 clinical isolates); conditions: comparator MICs from the original studies; cited from earlier work
# [6] = IV bags, in 24 h after reconstitution; known, ref not given; cited from earlier work
# hERG, sequence (Q12809 whole entry): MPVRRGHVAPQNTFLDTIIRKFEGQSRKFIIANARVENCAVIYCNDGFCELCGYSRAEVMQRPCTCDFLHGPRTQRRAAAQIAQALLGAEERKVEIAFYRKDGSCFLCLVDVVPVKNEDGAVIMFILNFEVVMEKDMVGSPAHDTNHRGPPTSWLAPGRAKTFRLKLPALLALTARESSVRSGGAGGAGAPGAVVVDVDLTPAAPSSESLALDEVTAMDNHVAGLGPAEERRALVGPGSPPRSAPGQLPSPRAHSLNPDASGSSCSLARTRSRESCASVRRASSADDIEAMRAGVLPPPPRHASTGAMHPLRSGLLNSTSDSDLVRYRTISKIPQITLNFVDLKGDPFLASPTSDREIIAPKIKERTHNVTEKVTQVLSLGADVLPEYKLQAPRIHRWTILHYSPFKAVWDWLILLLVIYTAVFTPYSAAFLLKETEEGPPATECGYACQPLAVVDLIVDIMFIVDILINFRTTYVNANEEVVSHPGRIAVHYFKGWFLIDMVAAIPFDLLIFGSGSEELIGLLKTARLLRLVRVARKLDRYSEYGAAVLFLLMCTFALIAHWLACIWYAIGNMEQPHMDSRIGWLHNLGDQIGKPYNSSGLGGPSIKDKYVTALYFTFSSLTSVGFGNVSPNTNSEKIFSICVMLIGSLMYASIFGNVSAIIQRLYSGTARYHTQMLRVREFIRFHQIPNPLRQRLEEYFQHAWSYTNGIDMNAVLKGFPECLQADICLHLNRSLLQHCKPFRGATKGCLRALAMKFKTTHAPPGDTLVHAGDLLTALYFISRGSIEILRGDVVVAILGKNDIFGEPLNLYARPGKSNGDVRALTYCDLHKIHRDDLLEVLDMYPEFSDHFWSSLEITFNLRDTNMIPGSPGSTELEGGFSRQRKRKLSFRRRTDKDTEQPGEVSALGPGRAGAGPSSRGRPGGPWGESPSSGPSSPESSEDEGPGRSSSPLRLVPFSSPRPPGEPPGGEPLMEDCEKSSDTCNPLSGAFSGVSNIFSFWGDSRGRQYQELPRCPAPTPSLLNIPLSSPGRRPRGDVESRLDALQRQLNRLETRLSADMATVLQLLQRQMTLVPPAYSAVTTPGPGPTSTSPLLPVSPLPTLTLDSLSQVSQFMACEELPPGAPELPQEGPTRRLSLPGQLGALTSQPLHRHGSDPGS
smiles,measurement,setting,value
"CC(C)(O/N=C(\C(=O)N[C@H]1CN2CC(C(=O)NCCN3C(=O)c4cc(O)c(O)cc4C3=O)=C(C(=O)O)N2C1=O)c1csc(N)n1)C(=O)O [Compound 1, (S,Z)-6-(2-(2-Aminothiazol-4-yl)-2-(((2-carboxypropan-2-yl)oxy)imino)acetamido)-2-((2-(5,6-dihydroxy-1,3-dioxoisoindolin-2-yl)ethyl)carbamoyl)-5-oxo-6,7-dihydro-1H,5H-pyrazolo[1,2-a]pyrazole-3-carboxylic Acid]",hydrolysis by β-lactamase,OXA-24,hydrolysis was not detected
same,hydrolysis by β-lactamase,KPC-2,hydrolysis was not detected
same,CYP inhibition,eight CYP enzymes,does not inhibit
same,hydrolysis by β-lactamase,PDC-3,hydrolysis was not detected
same,hydrolysis by β-lactamase,OXA-23,hydrolysis was not detected
same,toxicity,[1],not found
same,Caco-2 permeability,Caco-2,poor
same,clearance at 2 h,[2],14 mL/min/kg
same,concentration at 2 h,[2],> 1000 ng/mL
same,hydrolysis by β-lactamase,PER-2,hydrolysis was not detected
same,hERG binding,hERG,does not bind
same,ion channel binding,[3],does not bind
"CC(C)(O/N=C(\C(=O)N[C@H]1CN2CC(C(=O)NCCc3ccccc3)=C(C(=O)O)N2C1=O)c1csc(N)n1)C(=O)O [Compound 2, (S,Z)-6-(2-(2-Aminothiazol-4-yl)-2-(((2-carboxypropan-2-yl)oxy)imino)acetamido)-5-oxo-2-(phenethylcarbamoyl)-6,7-dihydro-1H,5H-pyrazolo[1,2-a]pyrazole-3-carboxylic Acid]",MIC,Gram-negative isolates,> 64 µg/mL
"CC(C)(O/N=C(\C(=O)N[C@@H]1C(=O)N2C(C(=O)[O-])=C(C[n+]3ccccc3)CS[C@H]12)c1csc(N)n1)C(=O)O [ceftazidime (4), ceftazidime]",MIC90,[4],>16 µg/mL
same,MIC50,[5],>64 µg/mL
same,MIC90,[5],>64 µg/mL
"C[C@@H](O)[C@H]1C(=O)N2C(C(=O)O)=C(S[C@@H]3CN[C@H](C(=O)N(C)C)C3)[C@H](C)[C@H]12 [meropenem (6), meropenem]",MIC90,[4],>8 µg/mL
same,MIC90,[5],>64 µg/mL
same,degradation after reconstitution,[6],> 30%
